Results from paper PMC3115796 (The Journal of Cell Biology, 2011).

B1: GFP-SLAIN1: GFP-tagged SLAIN1 (protein)
chain: MMAEQVKCASPVAASGAGPGPVVNAELEVKKLQELVRKLEKQNEQLRSRAASAAAAPHLLLLQPPPPSAPPPAGACSPLATHRAPASTTSPGPGALGPAFPGTYCLPSPAPSLLCSLQPADAPFVYSKPAAGFFGGGGSPEPGTAGTPPGEAATPPLPPPTLLDEVEPLDLESLAAWSEEDDYTWLYVGSSKTFTSPEKSPSPLQWCRHVLDNPTPEMEAARRSLRFRLEQGYTSRGSPLSPQSSIDSELSTSELEDDSISMGYKLQDLTDVQIMARLQEESLRQDYASTSASVSRNSSSVSLSSGKKGTCSDQEYDRYSLEDEEEFDHLPPPQPRLPRCSPFQRGIPHSQTFSSIRDCRRSPSTQYFPSNNFQQPQYYPPQAQTADQQPNRTNGDKLRRSMPNLARMPSTAAASSNLSSPVTVRSSQSFDSSLHGAGSGVSRVPSCIPSPGQIQHRVHSVGHFPVPIRQPLKATAYVSPTVQGSSSSGSSGSSGGSGSGMPLSNGTQLYSTTGIPTPNKAAASGILGRSALPRPSLAINGSNLPRSKIAQPVRSFLQPPKPLSSLSTLRDGNWRDGCY
modifications: left off: GFP, end not stated, kept
B2: GFP–CLIP-170-N: amino acids 4–309 of the rat CLIP-170 (protein)
chain: LKPSGLKAPTKILKPGSTALKTPAAAAAPLEKTVPSEKASGPPSSETQEEFVDDFRVGERVWVNGNKPGFIQFLGETQFAPGQWAGIVLDEPIGKNDGSVAGVRYFQCEPLKGIFTRPSKLTRKVQAEDEANGLQTAHARAASPLSTAAATMVSSSPATPSNIPQKPSQPVAKETSATPQISNLTKTASESISNLSEAGSVKKGERELKIGDRVLVGGTKAGVVRFLGETDFAKGEWCGVELDEPLGKNDGAVAGTRYFQCQPKYGLFAPVHKVTKIGFPSTTPAKAKAAAVRRVMATTPASLKRS
modifications: left off: GFP, end not stated, kept

Legend:
[1] = test system: MT plus ends in HeLa cells; assay: MT plus end tracking, live-cell imaging; type: cell-based; details: live or fixed cells
Summary of the method: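 HeLa cells were grown in 45% DME, 45% Ham's F10 and 10% fetal calf serum. Live imaging used TIRF/widefield at 37°C in a stage-top incubator in culture medium (100× 1.49 NA objective, EMCCD, 0.065 µm/pixel). For fixed cells, −20°C methanol was applied for 15 min, with a 15-min 4% PFA postfix for SLAIN1/2 and EB1 staining, followed by immunofluorescence on a widefield microscope.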

[2] = test system: SLAIN2 C terminus / full-length CLIP-170; assay: GST-SLAIN2 pull-down of CLIPs and full-length CLIP-170; type: binding

Molecule | MT plus end tracking / localization (in words) [1] | association with SLAIN2 C terminus [2]
B1 | colocalized with EB-positive MT ends | –
B2 | – | associated with the SLAIN2 C terminus
